Data set [1] in a line: Tested for plasma level after 90 min of 10 mg/kg dose administered in mice. The format is ADME, organism-based. Details: dose 10 mg/kg. The settings on record: mouse, read-out: Activity. The procedure, abridged: (§1)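 Plasma compound concentration (ng/mL) measured 90 min after oral dosing in LPS-stimulated mice at 10 or 30 mg/kg.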
Data set [2] in a line: Tested for plasma level after 90 min of 30 mg/kg dose administered in mice. The data set is classed as ADME, organism-based. The arrangement: dose 30 mg/kg. The conditions noted are these: mouse, read-out: Activity. The procedure, abridged:
as §1

Data set [3] concerns the target Mitogen-activated protein kinase 14 (Mus musculus, UniProt P47811). The data set is described as follows: Kd value and murine Mitogen-activated protein kinase p38 alpha complex was calculated.
Data set [4] addresses T1, Tumor necrosis factor (Homo sapiens, UniProt P01375). Kind of data set: Tested for inhibition of Tumor necrosis factor, alpha in THP cells. The data set is classed as functional, cell-based. The procedure, abridged:
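THP-1 cells preincubated with or without compound 30 min at 37 °C, 5% CO2, then stimulated with LPS (1 μg/mL final) for a further 18–24 h. Human TNF-α in supernatant measured by ELISA.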

The target in data set [5] is T1, Tumor necrosis factor. Kind of data set: Tested for inhibition of Tumor necrosis factor, alpha in human whole blood. The format is functional, tissue-based. In outline: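 Freshly drawn heparinized human whole blood mixed with compound serially diluted in human type AB serum, held 30 min at 37 °C, then stimulated ex vivo with E. coli LPS 0111:B4 (50 ng/mL final). Incubation 5 h at 37 °C. Plasma TNF-α quantified by ELISA, DELFIA or electrochemiluminescence against an on-plate standard curve. Duplicate 11-point curves fitted to a 4-parameter logistic. EC50 is the geometric mean over at least three donors.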

In data set [6] the target is Mitogen-activated protein kinase 14 (Mus musculus) (UniProt P47811).
For data set [7], the target named is Tumor necrosis factor (Mus musculus) (UniProt P06804). Kind of data set: Tested for inhibition of Tumor necrosis factor, alpha in LPS-stimulated mice at a dose of 30 mg/kg.
Data set [8] shares this target. The data set is described as follows: Tested for inhibition of Tumor necrosis factor, alpha in LPS-stimulated mice at a dose of 10 mg/kg; Not statistically significant. The conditions noted are these: at 10 mg/kg.
The nature of data set [9]: Partition coefficient (logP). The data set is classed as physicochemical. The settings on record: octanol/water.
Data set [10] has as its target Tumor necrosis factor (Mus musculus) (UniProt P06804). Kind of data set: Tested for inhibition of Tumor necrosis factor, alpha in LPS-stimulated mice at a dose of 10 mg/kg. The conditions noted are these: at 10 mg/kg.
The next data set deals with Mus musculus. Kind of data set: Tested for plasma level after 90 min of 10 mg/kg dose administered in mice; Not detected. The settings on record: in vivo, 1.5 h. The data set is classed as ADME, organism-based. Details: dose 10 mg/kg. The procedure, abridged: as §1

The source made the active and inactive calls. No cut-off for these calls is given here. Where only a bound is given, the exact number is not on record here.

Sequence of Mitogen-activated protein kinase 14 (P47811 whole entry): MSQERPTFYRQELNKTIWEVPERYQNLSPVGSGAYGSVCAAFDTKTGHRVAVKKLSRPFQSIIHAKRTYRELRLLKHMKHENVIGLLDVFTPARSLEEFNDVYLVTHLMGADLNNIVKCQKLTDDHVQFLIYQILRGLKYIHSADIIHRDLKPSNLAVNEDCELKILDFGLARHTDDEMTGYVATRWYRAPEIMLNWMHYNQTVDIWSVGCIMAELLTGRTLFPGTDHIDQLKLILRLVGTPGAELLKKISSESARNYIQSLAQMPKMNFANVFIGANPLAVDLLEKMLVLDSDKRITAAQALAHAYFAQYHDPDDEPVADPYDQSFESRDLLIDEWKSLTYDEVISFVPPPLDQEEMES
Sequence of Mitogen-activated protein kinase 14 (Mus musculus) (P47811 whole entry): as above
T1 sequence (P01375 whole entry): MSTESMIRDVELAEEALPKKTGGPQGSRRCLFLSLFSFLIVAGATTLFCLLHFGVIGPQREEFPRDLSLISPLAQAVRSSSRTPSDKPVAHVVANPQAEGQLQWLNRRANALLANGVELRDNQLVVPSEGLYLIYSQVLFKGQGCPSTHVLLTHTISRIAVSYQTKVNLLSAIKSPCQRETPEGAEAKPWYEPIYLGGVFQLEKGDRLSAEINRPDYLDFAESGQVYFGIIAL
Sequence of Tumor necrosis factor (Mus musculus) (P06804 whole entry, looked up): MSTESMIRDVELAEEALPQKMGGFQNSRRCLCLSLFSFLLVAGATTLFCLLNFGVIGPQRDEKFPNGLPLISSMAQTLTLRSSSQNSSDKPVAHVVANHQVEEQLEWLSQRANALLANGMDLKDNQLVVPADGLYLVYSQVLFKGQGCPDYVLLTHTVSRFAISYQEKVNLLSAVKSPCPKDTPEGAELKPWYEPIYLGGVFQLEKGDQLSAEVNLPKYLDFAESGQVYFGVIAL

Take `Cc1ccc(-n2nc(C(C)(C)C)cc2NC(=O)Nc2ccc(OCCN3C[C@H](C)O[C@@H](C)C3)c3ccccc23)cc1`: the concentration at 1.5 h amounted to 4200 ng/mL in [1] and 25000 ng/mL in data set [2]. For the same compound, the dissociation constant (Kd) (as a rule, the concentration at which binding is half-saturated) in data set [3] is 0.096 nM. For the same compound, the EC50 (as a rule, the concentration that produces a half-maximal response) at Tumor necrosis factor [4] is 16 nM; at Tumor necrosis factor [5] it was 770 nM. Besides, the Tm in data set [6] amounted to 62.1 °C. For the same compound, the inhibition (in general, the percentage by which the read-out fell short of the control) in data set [7] was determined as 50%. Further, in data set [8], the inhibition result is “inactive”.

`Cc1ccc(-n2nc(C(C)(C)C)cc2NC(=O)Nc2ccc(OCCN3CCOCC3)c3ccccc23)cc1` [DORAMAPIMOD]: the concentration at 1.5 h in data set [1] turned out to be 30000 ng/mL; in [2], 75000 ng/mL. In addition, the logP (commonly a log measure of how a compound divides between an organic and an aqueous phase) in data set [9] was found to be 4.6. For the same compound, the EC50 came out at 18 nM on Tumor necrosis factor [4] and 780 nM at Tumor necrosis factor [5]. In addition, the Tm in [6] turned out to be 63.5 °C. The results for the inhibition in [10] and in data set [7] were 63% and 84%, respectively.

`Cc1ccc(-n2nc(C(C)(C)C)cc2NC(=O)Nc2ccc(OCCc3cccnc3)c3ccccc23)cc1`: the dissociation constant Kd in data set [3] is 0.52 nM. Also, in [6], the Tm was determined as 59.8 °C.

Take `CC(C)(C)c1cc(NC(=O)Nc2ccc(OCCN3CCOCC3)c3ccccc23)n(-c2cccc(N)c2)n1`: the concentration at 1.5 h in [1] is 1400 ng/mL. In data set [3], the Kd was 0.23 nM. In addition, the EC50 on Tumor necrosis factor [4] is 11 nM; on Tumor necrosis factor [5], 1600 nM. Moreover, in [6], the Tm was determined as 60.9 °C. Further, in [8], the inhibition entry is “inactive”.

With `Cc1ccc(-n2nc(C(C)(C)C)cc2NC(=O)Nc2ccc(OCCN3CC[S+]([O-])CC3)c3ccccc23)cc1`, the concentration at 1.5 h in [2] came out at 62800 ng/mL. In data set [3], the Kd is 0.4 nM. Further, the half-maximal effective concentration (EC50) at Tumor necrosis factor [4] worked out at 50 nM; at Tumor necrosis factor [5], 1300 nM. Besides, in [6], the Tm is 60.2 °C. Moreover, in [7], the inhibition is 84%.

For `CC(C)c1cc(NC(=O)Nc2ccc(OCCN3CCOCC3)c3ccccc23)n(-c2ccccc2)n1`, the Kd in [3] is 3.4 nM. The Tm in data set [6] was determined as 56.6 °C.

With `Cc1ccc(-n2nc(C(C)(C)C)cc2NC(=O)Nc2ccc(OCCN3CCNCC3)c3ccccc23)cc1`, in data set [3], the equilibrium dissociation constant (Kd) is 12 nM. Also, the Tm in data set [6] amounted to 55.6 °C.

Consider `CC(C)(C)c1cc(NC(=O)Nc2ccc(OCCN3CCOCC3)c3ccccc23)n(Cc2ccccc2)n1`, for which the Kd in data set [3] is 64 nM. Further, the Tm in [6] was 53.4 °C.

`Cc1ccc(-n2nc(C(C)(C)C)cc2NC(=O)Nc2ccc(OCCN3CCCCC3)c3ccccc23)cc1`: in [3], the dissociation constant (Kd) is 14 nM. Also, the Tm in data set [6] amounted to 55.4 °C.

Take `CCOc1ccc(NC(=O)Nc2cc(C(C)(C)C)nn2-c2ccc(C)cc2)c2ccccc12`: the Kd in [3] was 11 nM. For the same compound, in data set [6], the Tm came out at 55.5 °C.

As for `Cc1ccc(-n2nc(C(C)(C)C)cc2NC(=O)Nc2ccc(OCCN3C[C@@H](C)O[C@@H](C)C3)c3ccccc23)cc1`, the equilibrium dissociation constant (Kd) in data set [3] was 1.5 nM. Besides, the Tm in data set [6] was determined as 58.4 °C.

Take `CC(C)(C)c1cc(NC(=O)Nc2ccc(OCCN3CCOCC3)c3ccccc23)n(C2CCCCC2)n1`: in data set [3], the Kd was 23 nM. The Tm in [6] came out at 54.8 °C.

On to `O=C(Nc1ccc(OCCN2CCOCC2)c2ccccc12)Nc1ccnn1-c1ccccc1`, for which, in [3], the Kd is 2400 nM. Also, the Tm in data set [6] came to 49.1 °C.

With `Cc1ccc(-n2nc(C(C)(C)CO)cc2NC(=O)Nc2ccc(OCCN3CCOCC3)c3ccccc23)cc1`, the Kd in [3] is 56 nM. In [6], the Tm worked out at 53 °C.

`COc1ccc(-n2nc(C(C)(C)C)cc2NC(=O)Nc2ccc(OCCN3CCOCC3)c3ccccc23)cn1`: the concentration at 1.5 h in data set [2] stood at 80000 ng/mL. In addition, in data set [3], the dissociation constant (Kd) was 0.87 nM. The values for the EC50 at Tumor necrosis factor [4] and at Tumor necrosis factor [5] were 42 nM and greater than 10000 nM, respectively. Moreover, the Tm in [6] was 59.1 °C. In data set [7], this compound gave an inhibition of 40%.

As to `Cc1ccc(-n2nc(C(C)(C)C)cc2NC(=O)Nc2ccc(OCCN3CCOCC3)c3ccccc23)cn1`, the concentration at 1.5 h in data set [1] turned out to be 13000 ng/mL; in data set [2], 54000 ng/mL. The logP in data set [9] is 3.6. Further, the Kd in data set [3] was 0.18 nM. Further, the half-maximal effective concentration (EC50) on Tumor necrosis factor [4] was determined as 19 nM; at Tumor necrosis factor [5] it was 530 nM. For the same compound, in [6], the Tm turned out to be 61.3 °C. Besides, the inhibition in data set [10] is 86%; in data set [7] it was 87%.

Turning to `Cn1nc(C(C)(C)C)cc1NC(=O)Nc1ccc(OCCN2CCOCC2)c2ccccc12`, the dissociation constant Kd in [3] is 26 nM. Moreover, the Tm in data set [6] was 54.5 °C.

Turning to `CC(C)(C)c1cc(NC(=O)Nc2ccc(OCCN3CCOCC3)c3ccccc23)n(-c2ccccc2)n1`, the figures for the concentration at 1.5 h in [1] and in [2] were 5400 ng/mL and 38000 ng/mL, respectively. In addition, in data set [3], the equilibrium dissociation constant (Kd) is 0.23 nM. Moreover, the concentration for a half-maximal effect (EC50) turned out to be 9 nM on Tumor necrosis factor [4] and 3400 nM at Tumor necrosis factor [5]. In addition, the Tm in data set [6] worked out at 61 °C. Further, the inhibition in [10] is 57%; in data set [7], 81%.

Regarding `CC(=O)Nc1cccc(-n2nc(C(C)(C)C)cc2NC(=O)Nc2ccc(OCCN3CCOCC3)c3ccccc23)c1`, the Kd in data set [3] is 9.9 nM. Further, the Tm in data set [6] came out at 55.9 °C.

As to `COc1ccc(CCOc2ccc(NC(=O)Nc3cc(C(C)(C)C)nn3-c3ccc(C)cc3)c3ccccc23)cc1OC`, the Kd in [3] was 3.5 nM. In data set [6], the Tm is 57.3 °C.

Turning to `Cc1ccc(-n2nc(C(C)(C)C)cc2NC(=O)Nc2ccc(OCCn3ccnc3)c3ccccc23)cc1`, the concentration at 1.5 h in data set [2] was 7000 ng/mL. For the same compound, in [3], the Kd was 0.074 nM. The EC50 on Tumor necrosis factor [4] was found to be 36 nM; at Tumor necrosis factor [5], 1100 nM. Also, the Tm in [6] came to 62.4 °C. This compound also registered an inhibition in data set [7] of 81%.

For the compound `CC1(c2cc(NC(=O)Nc3ccc(OCCN4CCOCC4)c4ccccc34)n(-c3ccccc3)n2)CCCCC1`, in [3], the dissociation constant (Kd) was 1.9 nM. In addition, the Tm in data set [6] was found to be 58.1 °C.

As for `Cc1ccc(-n2nc(C(C)(C)C)cc2NC(=O)Nc2ccc(OCCc3ccncc3)c3ccccc23)cc1`, the concentration at 1.5 h in [2] worked out at 30000 ng/mL. The Kd in data set [3] is 0.1 nM. Further, the 50% effective concentration (EC50) on Tumor necrosis factor [4] was determined as 20 nM; on Tumor necrosis factor [5], 820 nM. Moreover, the Tm in data set [6] was 62.4 °C. Also, the inhibition in [7] was 88%.

Regarding `Cc1ccc(-n2nc(C(C)(C)C)cc2NC(=O)Nc2ccc(OCCN3CCSCC3)c3ccccc23)cc1`, in data set [3], the Kd was 5.9 nM. Besides, the Tm in [6] came out at 56.6 °C.

On to `CC(C)(C)c1cc(NC(=O)Nc2ccc(OCCN3CCOCC3)c3ccccc23)n(-c2ccc(N)cc2)n1`, for which the Activity result with Mus musculus was “Not Active”. The Kd in data set [3] is 0.16 nM. Further, the EC50 amounted to 9 nM on Tumor necrosis factor [4] and 440 nM on Tumor necrosis factor [5]. For the same compound, the Tm in data set [6] is 61.4 °C. Moreover, the inhibition result in [8] was “inactive”.

For the compound `CC(=O)Nc1ccc(-n2nc(C(C)(C)C)cc2NC(=O)Nc2ccc(OCCN3CCOCC3)c3ccccc23)cc1`, in data set [3], the dissociation constant (Kd) is 64 nM. The Tm in data set [6] amounted to 53.4 °C.

The record behind these values is ChEMBL document CHEMBL1145135, “Structure-activity relationships of the p38alpha MAP kinase inhibitor 1-(5-tert-butyl-2-p-tolyl-2H-pyrazol-3-yl)-3-[4-(2-morpholin-4-yl-ethoxy)naph- thalen-1-yl]urea (BIRB 796)” (J Med Chem, 2003).
